Test results from ChEMBL document CHEMBL1122878, “New antihistaminic N-heterocyclic 4-piperidinamines. 3. Synthesis and antihistaminic activity of N-(4-piperidinyl)-3H-imidazo[4,5-b]pyridin-2-amines” (1985).

Key:
Assay type in all cases: functional
Rattus norvegicus [1] = assay: In vivo antihistaminic activity after 2 hours of oral administration using 48/80 lethality test in rat.
How it was run: (§1)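 Male inbred Wistar rats, 230–270 g, starved overnight, housed at 21 ± 1 °C and 65 ± 5% RH. Protection was survival at 4 h. ED50 by Finney from five rats per dose, at least three doses in a geometric series 0.0025–40 mg/kg.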

Rattus norvegicus [2] = assay: In vivo antihistaminic activity after 1 hour of subcutaneous administration using 48/80 lethality test in rat.; details: sc; how it was run: as §1
Cavia porcellus [3] = assay: In vivo antihistaminic activity after 24 hr of oral administration using histamine lethality test in guinea pig
How it was run: (§2)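 Male albino guinea pigs, 280–360 g. Compound given orally in twofold dose increments 3, 24, 48 or 96 h before an iv challenge with histamine dihydrochloride at 1.25 mg/kg. Protection was survival at 1 h. PD50 with confidence limits by Finney, using 4–6 animals per dose and time point, at least three doses from a geometric series 0.0025–5.0 mg/kg.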

Cavia porcellus [4] = assay: In vivo antihistaminic activity after 48 hr of oral administration using histamine lethality test in guinea pig; how it was run: as §2
Cavia porcellus [5] = assay: In vivo antihistaminic activity after 96 hr of oral administration using histamine lethality test in guinea pig; how it was run: as §2
Cavia porcellus [6] = assay: In vivo antihistaminic activity after 3 hr of oral administration using histamine lethality test in guinea pig; how it was run: as §2
Cavia porcellus [7] = assay: In vivo antihistaminic activity after 24 hr of oral administration using histamine lethality test in guinea pig.; how it was run: as §2
Cavia porcellus [8] = assay: In vivo antihistaminic activity after 3 hr of oral administration using histamine lethality test in guinea pig.; how it was run: as §2
Cavia porcellus [9] = assay: In vivo antihistaminic activity after 48 hr of oral administration using histamine lethality test in guinea pig.; how it was run: as §2

Row | SMILES | ED50 (Rattus norvegicus [1]) [mg/kg] | ED50 (Rattus norvegicus [2]) [mg/kg] | other results
1 | CCCCN1CCC(Nc2nc3cccnc3n2Cc2ccccc2)CC1 | > 2.5 | 0.16 | –
2 | Fc1ccc(Cn2c(NC3CCN(CCc4ccccn4)CC3)nc3cccnc32)cc1 | 0.31 | 0.04 | –
3 | c1ccc(Cn2c(NC3CCN(CCOc4ccccc4)CC3)nc3cccnc32)cc1 | 1.25 | 0.31 | –
4 | CN1CCC(Nc2nc3cccnc3n2Cc2ccc(F)cc2)CC1 | > 2.5 | 0.08 | –
5 | C(=C\c1ccccc1)/CN1CCC(Nc2nc3cccnc3n2Cc2ccccc2)CC1 | 1.25 | 1.25 | –
6 | COc1ccc(CCN2CCC(Nc3nc4cccnc4n3Cc3ccccc3)CC2)cc1 | 0.31 | 0.16 | –
7 | OC(COc1ccccc1)CN1CCC(Nc2nc3cccnc3n2Cc2ccccc2)CC1 (stereo not drawn) | 0.63 | 0.16 | –
8 | Oc1nc2ccccc2n1CCCN1CCC(Nc2nc3cccnc3n2Cc2ccc(F)cc2)CC1 | 2.5 | 0.63 | –
9 | COc1ccc(CCN2CCC(Nc3nc4ccccc4n3Cc3ccc(F)cc3)CC2)cc1 [ASTEMIZOLE] | 0.11 | 0.11 | ED50 (Cavia porcellus [3]): 0.07 mg/kg; ED50 (Cavia porcellus [4]): 0.04 mg/kg; ED50 (Cavia porcellus [5]): 0.19 mg/kg; ED50 (Cavia porcellus [6]): 0.33 mg/kg
10 | Fc1ccc(Cn2c(NC3CCN(CCCC(c4ccc(F)cc4)c4ccc(F)cc4)CC3)nc3cccnc32)cc1 | – | > 2.5 | –
11 | Fc1ccc(Cn2c(NC3CCN(CCCOc4ccccc4)CC3)nc3cccnc32)cc1 | 0.31 | 0.31 | –
12 | c1ccc(Cn2c(NC3CCN(CC4COc5ccccc5O4)CC3)nc3cccnc32)cc1 (stereo not drawn) | > 2.5 | 0.63 | –
13 | CN(C)C(=O)C(CCN1CCC(Nc2nc3cccnc3n2Cc2ccccc2)CC1)(c1ccccc1)c1ccccc1 | – | > 2.5 | –
14 | c1ccc(Cn2c(NC3CCN(C4CCCCC4)CC3)nc3cccnc32)cc1 | > 2.5 | 0.63 | –
15 | Fc1ccc(Cn2c(NC3CCN(CCc4ccccc4)CC3)nc3cccnc32)cc1 | > 2.5 | 0.31 | –
16 | Fc1ccc(OCCCN2CCC(Nc3nc4cccnc4n3Cc3ccccc3)CC2)cc1 | 1.25 | 1.25 | –
17 | O=C(CCCN1CCC(Nc2nc3cccnc3n2Cc2ccc(F)cc2)CC1)c1ccc(F)cc1 | 1.25 | 0.04 | –
18 | c1ccc(CCN2CCC(Nc3nc4cccnc4n3Cc3ccccc3)CC2)cc1 | > 2.5 | 0.08 | –
19 | c1ccc(Cn2c(NC3CCN(CCC(c4ccccc4)c4ccccc4)CC3)nc3cccnc32)cc1 | – | > 2.5 | –
20 | C=CCN1CCC(Nc2nc3cccnc3n2Cc2ccccc2)CC1 | > 2.5 | 0.31 | –
21 | COc1ccc(CCN2CCC(Nc3nc4cccnc4n3Cc3ccc(F)cc3)CC2)cc1 | 0.16 | 0.31 | ED50 (Cavia porcellus [7]): 0.12 mg/kg; ED50 (Cavia porcellus [8]): 0.16 mg/kg; ED50 (Cavia porcellus [9]): 0.25 mg/kg
22 | CC(C)N1CCC(Nc2nc3cccnc3n2Cc2ccccc2)CC1 | > 2.5 | 0.63 | –
23 | CCn1nnn(CCN2CCC(Nc3nc4cccnc4n3Cc3ccc(F)cc3)CC2)c1=O | > 2.5 | 0.31 | –
24 | Fc1ccc(Cn2c(NC3CCN(CCc4cccs4)CC3)nc3cccnc32)cc1 | > 2.5 | 0.16 | –
25 | Cc1cccc(C)c1NC(=O)CN1CCC(Nc2nc3cccnc3n2Cc2ccccc2)CC1 | – | > 2.5 | –
26 | Fc1ccc(Cn2c(NC3CCN(C/C=C/c4ccccc4)CC3)nc3cccnc32)cc1 | > 2.5 | 1.25 | –
27 | O=C(NCCN1CCC(Nc2nc3cccnc3n2Cc2ccccc2)CC1)c1ccc(F)cc1 | 1.25 | 0.08 | –
28 | CN1CCC(Nc2nc3cccnc3n2Cc2ccccc2)CC1 | > 2.5 | 0.08 | –
29 | c1ccc(Cn2c(NC3CCN(CCN4CCOCC4)CC3)nc3cccnc32)cc1 | 2.5 | 0.63 | –
30 | O=C(CCCN1CCC(Nc2nc3cccnc3n2Cc2ccccc2)CC1)c1ccc(F)cc1 | 1.25 | 0.31 | –
